# Assay results from ChEMBL document CHEMBL1122179, “1-(alkylamino)isochromans: hypotensives with peripheral and central activities” (J Med Chem, 1982).
# How the values were obtained:
# [1] = biological target: T1, Adrenergic receptor alpha-2 (Rattus norvegicus, UniProt P22086+P19328+P22909); assay: Compound was tested for the inhibition of [3H]clonidine binding Alpha-2 adrenergic receptor of crude rat brain membrane
# T1 sequence (P22086 whole entry): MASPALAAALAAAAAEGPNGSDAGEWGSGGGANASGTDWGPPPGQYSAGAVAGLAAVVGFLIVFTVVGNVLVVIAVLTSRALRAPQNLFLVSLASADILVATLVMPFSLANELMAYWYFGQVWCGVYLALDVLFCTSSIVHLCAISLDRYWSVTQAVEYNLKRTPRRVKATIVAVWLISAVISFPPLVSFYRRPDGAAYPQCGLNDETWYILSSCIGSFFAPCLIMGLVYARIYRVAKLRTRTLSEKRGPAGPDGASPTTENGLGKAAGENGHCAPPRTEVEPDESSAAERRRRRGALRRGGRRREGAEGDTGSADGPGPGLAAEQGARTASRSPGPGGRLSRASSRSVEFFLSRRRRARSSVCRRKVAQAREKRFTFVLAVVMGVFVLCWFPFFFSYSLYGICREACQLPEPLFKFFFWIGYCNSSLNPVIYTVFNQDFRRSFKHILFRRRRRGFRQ
# T1 sequence (P19328 whole entry): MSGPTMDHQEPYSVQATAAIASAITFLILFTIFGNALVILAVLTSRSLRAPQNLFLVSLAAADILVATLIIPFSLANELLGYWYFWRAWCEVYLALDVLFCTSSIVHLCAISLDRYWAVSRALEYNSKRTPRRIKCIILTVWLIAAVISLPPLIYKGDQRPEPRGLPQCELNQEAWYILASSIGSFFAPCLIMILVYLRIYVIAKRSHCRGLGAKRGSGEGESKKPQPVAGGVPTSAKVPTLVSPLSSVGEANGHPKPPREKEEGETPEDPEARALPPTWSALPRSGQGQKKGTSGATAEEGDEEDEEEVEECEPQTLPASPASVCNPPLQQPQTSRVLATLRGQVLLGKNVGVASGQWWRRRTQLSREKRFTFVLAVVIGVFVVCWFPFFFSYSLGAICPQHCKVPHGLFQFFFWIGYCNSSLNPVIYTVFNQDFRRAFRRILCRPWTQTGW
# T1 sequence (P22909 whole entry): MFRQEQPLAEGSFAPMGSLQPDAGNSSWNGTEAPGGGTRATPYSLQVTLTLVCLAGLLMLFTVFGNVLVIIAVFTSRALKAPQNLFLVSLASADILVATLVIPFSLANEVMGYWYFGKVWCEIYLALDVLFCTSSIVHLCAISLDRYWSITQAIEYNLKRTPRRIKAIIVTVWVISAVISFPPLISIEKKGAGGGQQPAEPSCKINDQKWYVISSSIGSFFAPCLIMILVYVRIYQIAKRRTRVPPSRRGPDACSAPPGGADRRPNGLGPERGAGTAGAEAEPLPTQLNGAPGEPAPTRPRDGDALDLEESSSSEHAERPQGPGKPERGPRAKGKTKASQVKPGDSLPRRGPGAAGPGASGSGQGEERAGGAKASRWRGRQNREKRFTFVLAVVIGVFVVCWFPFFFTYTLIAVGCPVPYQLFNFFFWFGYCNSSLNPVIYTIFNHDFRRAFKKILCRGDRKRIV
# [2] = test system: Rattus norvegicus; assay: Heart rate of compound was measured in anesthetized rats at 0 min.; type: functional
# Procedure, shortened: (§1)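 Female Sprague-Dawley rats (200–300 g), anesthetized iv with α-chloralose (40 mg/kg), urethane (40 mg/kg) and pentobarbital (15 mg/kg). Carotid artery catheter for blood pressure and heart rate, jugular vein for drugs. Test agent given at 1.0 mg/kg iv in 0.1 M citric acid (1 mg/mL). Pressor responses to iv norepinephrine 0.1 μg/kg, phenylephrine 2.5 μg/kg and angiotensin I 0.1 μg/kg were taken before and 15, 30, 45 and 60 min after dosing. Mean ± SEM.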
# [3] = test system: Rattus norvegicus; assay: Heart rate of compound was measured in anesthetized rats at 60 min.; type: functional; procedure, shortened: as §1
# [4] = test system: Rattus norvegicus; assay: Mean arterial pressure of compound was measured in anesthetized rats at 0 min.; type: functional, Artery; procedure, shortened: as §1
# [5] = test system: Rattus norvegicus; assay: Mean arterial pressure of compound was measured in anesthetized rats at 60 min; type: functional, Artery; procedure, shortened: as §1
# [6] = test system: Rattus norvegicus; assay: Delta BP refers to oral hypotensive activity of compound which is evaluated at 4 hr and 24 hr in restrained, normotensive conscious rats at a dose of 5 mg/kg; -9/-3; type: functional
# Procedure, shortened: (§2)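 Female Sprague-Dawley rats, normotensive, restrained in a towel. Blood pressure was read directly via chronic indwelling aortic cannulas exteriorized at the nape, before and 4 and 24 h after an oral dose suspended in carboxymethylcellulose (10 mL/kg). Values from two animals were averaged at each time; a mean change of at least 5 mmHg was taken as significant (p < 0.05).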
# [7] = test system: Rattus norvegicus; assay: Delta BP refers to oral hypotensive activity of compound which is evaluated at 4 hr and 24 hr in restrained, normotensive conscious rats at a dose of 15 mg/kg; -20/-18; type: functional; procedure, shortened: as §2
# [8] = test system: Rattus norvegicus; assay: Pressor effects of intravenous norepinephrine (0.1 ug/kg) was measured in anesthetized rats at 0 min.; type: functional; procedure, shortened: as §1
# [9] = test system: Rattus norvegicus; assay: Pressor effects of intravenous norepinephrine (0.1 ug/kg) was measured in anesthetized rats at 60 min.; type: functional; procedure, shortened: as §1
# [10] = test system: Rattus norvegicus; assay: Pressor effects of intravenous phenylephrine (2.5 ug/kg) was measured in anesthetized rats at 60 min.; type: functional
# Procedure, shortened: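 Female Sprague–Dawley rats (200–300 g) anesthetized iv with α-chloralose 40 mg/kg, urethane 40 mg/kg and pentobarbital 15 mg/kg. Carotid artery catheterized for blood pressure, jugular vein for drugs. Pressor response to iv phenylephrine 2.5 µg/kg measured before and 15, 30, 45, 60 min after 1.0 mg/kg iv test drug dissolved in 0.1 M citric acid (1 mg/mL). Mean ± SEM.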
# [11] = test system: Rattus norvegicus; assay: Pressor effects of intravenous phenylephrine (2.5 ug/kg) was measured in anesthetized rats at 0 min.; type: functional; procedure, shortened: as §1
smiles,measurement,setting,value
COc1cc2c(cc1OC)C(CCN1CCN(c3ccc(F)cc3)CC1)OCC2 (stereo unspecified),Ki,[1],62 nM
same,HR,[2],417 beats min-1
same,HR,[3],426 beats min-1
same,MAP,[4],105 mmHg
same,MAP,[5],87 mmHg
same,Delta blood pressure,[6],-9 mmHg
same,Delta blood pressure,[7],-20 mmHg
same,Pressor response,[8],19 mmHg
same,Pressor response,[9],7 mmHg
same,Pressor response,[10],16 mmHg
same,Pressor response,[11],48 mmHg
